Test results published in ChEMBL document CHEMBL4138271, “Crystal Structures and Human Leukemia Cell Apoptosis Inducible Activities of Parthenolide Analogues Isolated from Piptocoma rufescens” (J Nat Prod, 2018).
Calls of active or inactive are those of the source. The calls are words filed in the database; no cut-off is given here.

Key:
[1] = system: MOLM-13; experiment: Induction of apoptosis in human MOLM13 cells assessed as early apoptotic cells at 0.56 uM after 24 hrs by Annexin-V FITC/7-AAD staining based flow cytometric method (reference value: 11.8%); assay type: functional
[2] = system: EOL1; experiment: Induction of apoptosis in human EOL-1 cells assessed as late apoptotic cells at 2.8 uM after 24 hrs by Annexin-V FITC/7-AAD staining based flow cytometric method (reference value: 0.535%); assay type: functional
[3] = system: MOLM-13; experiment: Induction of apoptosis in human MOLM13 cells assessed as live cells at 2.8 uM after 24 hrs by Annexin-V FITC/7-AAD staining based flow cytometric method (reference value: 86.8%); assay type: functional
[4] = system: EOL1; experiment: Induction of apoptosis in human EOL-1 cells assessed as late apoptotic cells at 0.56 uM after 24 hrs by Annexin-V FITC/7-AAD staining based flow cytometric method (reference value: 0.535%); assay type: functional
[5] = biological target: Transcription factor p65 (Homo sapiens) (UniProt Q04206); experiment: Inhibition of NFkappaB p65 in human EOL-1 cells at 10 uM after 72 hrs by immunoblotting method; assay type: cell-based
Sequence of Transcription factor p65 (Homo sapiens) (Q04206 whole entry): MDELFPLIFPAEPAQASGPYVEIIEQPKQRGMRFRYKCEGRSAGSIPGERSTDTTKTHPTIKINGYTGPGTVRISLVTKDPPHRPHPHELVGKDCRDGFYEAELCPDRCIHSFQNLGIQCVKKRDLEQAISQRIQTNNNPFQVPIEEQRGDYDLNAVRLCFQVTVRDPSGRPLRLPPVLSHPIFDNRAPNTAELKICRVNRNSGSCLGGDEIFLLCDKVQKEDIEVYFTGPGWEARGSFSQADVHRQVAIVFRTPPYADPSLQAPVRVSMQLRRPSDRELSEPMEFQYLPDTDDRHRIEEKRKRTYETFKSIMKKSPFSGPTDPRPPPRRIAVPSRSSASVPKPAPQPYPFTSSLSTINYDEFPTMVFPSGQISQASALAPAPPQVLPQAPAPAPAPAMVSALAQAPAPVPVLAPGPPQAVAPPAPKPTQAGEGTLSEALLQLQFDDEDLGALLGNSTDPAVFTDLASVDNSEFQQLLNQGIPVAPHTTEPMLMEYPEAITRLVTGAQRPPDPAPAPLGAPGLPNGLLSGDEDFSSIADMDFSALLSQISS
Procedure, shortened: (§1)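 MOLM-13 or EOL-1 cells treated 72 h at 10 μM. Cells washed in ice-cold PBS and lysed in hypertonic NP-40 buffer (10 mM HEPES pH 7.5, 0.5 M NaCl) with protease/phosphatase inhibitors. Protein measured by BCA; SDS-PAGE onto PVDF. Probed 12 h with rabbit monoclonal NF-κB-p65 antibody, goat β-actin as loading control, then chemiluminescence. Blots representative of three independent experiments.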

[6] = system: EOL1; experiment: Induction of apoptosis in human EOL-1 cells assessed as caspase-3 activation at 10 uM after 72 hrs by immunoblotting analysis; assay type: functional, cell-based
Procedure, shortened: (§2)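 EOL-1 cells (RPMI 1640, 10% FBS, 37 °C, 5% CO2) exposed 72 h; compounds at 10 μM, PKC412 at 10 nM. Harvested, PBS-washed, lysed in hypertonic NP-40 buffer with protease/phosphatase inhibitors; SDS-PAGE, PVDF transfer, rabbit monoclonal cleaved caspase-3 (Asp175) antibody 12 h, secondary 1 h, chemiluminescent detection; β-actin loading control. Representative blots of three independent experiments.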

[7] = system: EOL1; experiment: Induction of apoptosis in human EOL-1 cells assessed as live cells at 0.56 uM after 24 hrs by Annexin-V FITC/7-AAD staining based flow cytometric method (reference value: 97.5%); assay type: functional
[8] = system: MOLM-13; experiment: Induction of apoptosis in human MOLM13 cells assessed as necrotic cells at 1.1 uM after 24 hrs by Annexin-V FITC/7-AAD staining based flow cytometric method (reference value: 0%); assay type: functional
[9] = system: EOL1; experiment: Induction of apoptosis in human EOL-1 cells assessed as necrotic cells at 1.1 uM after 24 hrs by Annexin-V FITC/7-AAD staining based flow cytometric method (reference value: 0.032%); assay type: functional
[10] = system: MOLM-13; experiment: Cytotoxicity against human MOLM13 cells after 72 hrs by MTS assay; assay type: functional, cell-based; conditions: MOLM-13, 72 h
[11] = system: HT-29; experiment: Cytotoxicity against human HT-29 cells after 72 hrs by MTS assay; assay type: functional, cell-based; conditions: HT-29, 72 h
[12] = system: MOLM-13; experiment: Induction of apoptosis in human MOLM13 cells assessed as early apoptotic cells at 2.8 uM after 24 hrs by Annexin-V FITC/7-AAD staining based flow cytometric method (reference value: 11.8%); assay type: functional
[13] = system: EOL1; experiment: Induction of apoptosis in human EOL-1 cells assessed as necrotic cells at 0.56 uM after 24 hrs by Annexin-V FITC/7-AAD staining based flow cytometric method (reference value: 0.032%); assay type: functional
[14] = system: MOLM-13; experiment: Induction of apoptosis in human MOLM13 cells assessed as late apoptotic cells at 0.56 uM after 24 hrs by Annexin-V FITC/7-AAD staining based flow cytometric method (reference value: 1.43%); assay type: functional
[15] = system: MOLM-13; experiment: Induction of apoptosis in human MOLM13 cells assessed as late apoptotic cells at 2.8 uM after 24 hrs by Annexin-V FITC/7-AAD staining based flow cytometric method (reference value: 1.43%); assay type: functional
[16] = system: MOLM-13; experiment: Induction of apoptosis in human MOLM13 cells assessed as live cells at 1.1 uM after 24 hrs by Annexin-V FITC/7-AAD staining based flow cytometric method (reference value: 86.8%); assay type: functional
[17] = system: MOLM-13; experiment: Synergistic antileukemic activity against human MOLM13 cells assessed as concentration required for <= 75% cell survival after 72 hrs in presence of midostaurin by CellTiter 96 AQueous One solution cell proliferation assay; assay type: functional
[18] = system: EOL1; experiment: Cytotoxicity against human EOL-1 cells after 72 hrs by MTS assay; assay type: functional, cell-based; conditions: EOL1, 72 h
[19] = biological target: Transcription factor p65 (Homo sapiens) (UniProt Q04206); experiment: Inhibition of NFkappaB p65 in human MOLM13 cells at 10 uM after 72 hrs by immunoblotting method; assay type: cell-based; procedure, shortened: as §1
[20] = system: MOLM-13; experiment: Induction of apoptosis in human MOLM13 cells assessed as early apoptotic cells at 1.1 uM after 24 hrs by Annexin-V FITC/7-AAD staining based flow cytometric method (reference value: 11.8%); assay type: functional
[21] = system: MOLM-13; experiment: Induction of apoptosis in human MOLM13 cells assessed as late apoptotic cells at 1.1 uM after 24 hrs by Annexin-V FITC/7-AAD staining based flow cytometric method (reference value: 1.43%); assay type: functional
[22] = system: EOL1; experiment: Synergistic antileukemic activity against human EOL-1 cells assessed as concentration required for <= 75% cell survival after 72 hrs in presence of midostaurin by CellTiter 96 AQueous One solution cell proliferation assay; assay type: functional
[23] = system: MOLM-13; experiment: Induction of apoptosis in human MOLM13 cells assessed as caspase-3 activation at 10 uM after 72 hrs by immunoblotting analysis; assay type: functional, cell-based
Procedure, shortened: (§3)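 MOLM-13 cells treated 72 h with test compounds at 10 μM or PKC412 at 10 nM. Cells washed in ice-cold PBS, lysed at 10^8 cells/mL in NP-40 hypertonic buffer (pH 7.5) with protease/phosphatase inhibitors, then run on SDS-PAGE and PVDF. Blots probed 12 h with rabbit monoclonal cleaved caspase-3 (Asp175), β-actin as loading control. Representative of three independent experiments.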

[24] = system: EOL1; experiment: Induction of apoptosis in human EOL-1 cells assessed as live cells at 1.1 uM after 24 hrs by Annexin-V FITC/7-AAD staining based flow cytometric method (reference value: 97.5%); assay type: functional
[25] = system: MOLM-13; experiment: Induction of apoptosis in human MOLM13 cells assessed as necrotic cells at 2.8 uM after 24 hrs by Annexin-V FITC/7-AAD staining based flow cytometric method (reference value: 0%); assay type: functional
[26] = system: EOL1; experiment: Induction of apoptosis in human EOL-1 cells assessed as early apoptotic cells at 2.8 uM after 24 hrs by Annexin-V FITC/7-AAD staining based flow cytometric method (reference value: 1.94%); assay type: functional
[27] = system: MOLM-13; experiment: Induction of apoptosis in human MOLM13 cells assessed as live cells at 0.56 uM after 24 hrs by Annexin-V FITC/7-AAD staining based flow cytometric method (reference value: 86.8%); assay type: functional
[28] = system: EOL1; experiment: Induction of apoptosis in human EOL-1 cells assessed as early apoptotic cells at 1.1 uM after 24 hrs by Annexin-V FITC/7-AAD staining based flow cytometric method (reference value: 1.94%); assay type: functional
[29] = system: EOL1; experiment: Induction of apoptosis in human EOL-1 cells assessed as necrotic cells at 2.8 uM after 24 hrs by Annexin-V FITC/7-AAD staining based flow cytometric method (reference value: 0.032%); assay type: functional
[30] = system: MOLM-13; experiment: Induction of apoptosis in human MOLM13 cells assessed as necrotic cells at 0.56 uM after 24 hrs by Annexin-V FITC/7-AAD staining based flow cytometric method (reference value: 0%); assay type: functional
[31] = system: EOL1; experiment: Induction of apoptosis in human EOL-1 cells assessed as live cells at 2.8 uM after 24 hrs by Annexin-V FITC/7-AAD staining based flow cytometric method (reference value: 97.5%); assay type: functional
[32] = system: EOL1; experiment: Induction of apoptosis in human EOL-1 cells assessed as early apoptotic cells at 0.56 uM after 24 hrs by Annexin-V FITC/7-AAD staining based flow cytometric method (reference value: 1.94%); assay type: functional
[33] = system: EOL1; experiment: Induction of apoptosis in human EOL-1 cells assessed as late apoptotic cells at 1.1 uM after 24 hrs by Annexin-V FITC/7-AAD staining based flow cytometric method (reference value: 0.535%); assay type: functional
[34] = system: EOL1; experiment: Induction of apoptosis in human EOL-1 cells assessed as caspase-3 activation at 10 nM after 72 hrs by immunoblotting analysis; assay type: functional, cell-based; procedure, shortened: as §2
[35] = system: MOLM-13; experiment: Induction of apoptosis in human MOLM13 cells assessed as caspase-3 activation at 10 nM after 72 hrs by immunoblotting analysis; assay type: functional, cell-based; procedure, shortened: as §3

**Q.** For `C=C(C)C(=O)O[C@H]1C[C@@]2(C)OC(=CC2=O)/C(CO)=C\[C@H]2OC(=O)C(=C)[C@H]12` [GOIAZENSOLIDE], which Activity [1] is on record?
**A.** Its Activity is 14.7%.

**Q.** And the Activity [2]?
**A.** The Activity was 99.8%.

**Q.** And the Activity [3]?
**A.** The Activity was 0.135%.

**Q.** What about the Activity [4] of the same molecule?
**A.** The Activity was 6.18%.

**Q.** What about the inhibition [5] of the same molecule?
**A.** The inhibition was “Active”.

**Q.** What about the Activity [6] of the same molecule?
**A.** Its Activity is “Active”.

**Q.** What about the Activity [7] of the same molecule?
**A.** The Activity was 91.7%.

**Q.** What about the Activity [8] of the same molecule?
**A.** The Activity was 1.86%.

**Q.** And the Activity [9]?
**A.** Its Activity is 2.4%.

**Q.** And the IC50 [10]?
**A.** The IC50 was 860 nM.

**Q.** And the IC50 [11]?
**A.** The IC50 was 560 nM.

**Q.** What about the Activity [12] of the same molecule?
**A.** The Activity was 0.203%.

**Q.** And the Activity [13]?
**A.** Its Activity is 0.306%.

**Q.** What about the Activity [14] of the same molecule?
**A.** Its Activity is 3.18%.

**Q.** What about the Activity [15] of the same molecule?
**A.** Its Activity is 97.7%.

**Q.** And the Activity [16]?
**A.** The Activity was 2.54%.

**Q.** And the Activity [17]?
**A.** The Activity was 0.42 µM.

**Q.** And the IC50 [18]?
**A.** Its IC50 is 1100 nM.

**Q.** What about the inhibition [19] of the same molecule?
**A.** Its inhibition is “Active”.

**Q.** What about the Activity [20] of the same molecule?
**A.** Its Activity is 0.958%.

**Q.** What about the Activity [21] of the same molecule?
**A.** Its Activity is 94.6%.

**Q.** What about the Activity [22] of the same molecule?
**A.** Its Activity is 0.56 µM.

**Q.** What about the Activity [23] of the same molecule?
**A.** The Activity was “Active”.

**Q.** And the Activity [24]?
**A.** Its Activity is 3.99%.

**Q.** And the Activity [25]?
**A.** Its Activity is 1.96%.

**Q.** What about the Activity [26] of the same molecule?
**A.** The Activity was 0%.

**Q.** What about the Activity [27] of the same molecule?
**A.** Its Activity is 81.8%.

**Q.** What about the Activity [28] of the same molecule?
**A.** The Activity was 0.281%.

**Q.** What about the Activity [29] of the same molecule?
**A.** Its Activity is 0.189%.

**Q.** What about the Activity [30] of the same molecule?
**A.** The Activity was 0.392%.

**Q.** What about the Activity [31] of the same molecule?
**A.** The Activity was 0.01%.

**Q.** What about the Activity [32] of the same molecule?
**A.** Its Activity is 1.84%.

**Q.** And the Activity [33]?
**A.** The Activity was 93.3%.

**Q.** Which Activity [34] does the source give for `CO[C@@H]1[C@H](N(C)C(=O)c2ccccc2)C[C@H]2O[C@]1(C)n1c3ccccc3c3c4c(c5c6ccccc6n2c5c31)C(=O)NC4` here?
**A.** The Activity was “Active”.

**Q.** What about the Activity [35] of the same molecule?
**A.** Its Activity is “Active”.
